# GPR7 antagonist: human neuropeptides B/W receptor 1 antagonism; P48145; GPR7-expressing cells, fluorescence antagonist assay; inhibition, % at 4.4 µM; actives 1.1% (n = 290,000); AID 1861; in the data active means inhibition above about 16%, passing the limit was not always enough;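 further: cells stimulated with the agonist NPW; 0% = agonist with vehicle and 100% = vehicle without agonist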
# Target sequence (P48145 whole entry, looked up): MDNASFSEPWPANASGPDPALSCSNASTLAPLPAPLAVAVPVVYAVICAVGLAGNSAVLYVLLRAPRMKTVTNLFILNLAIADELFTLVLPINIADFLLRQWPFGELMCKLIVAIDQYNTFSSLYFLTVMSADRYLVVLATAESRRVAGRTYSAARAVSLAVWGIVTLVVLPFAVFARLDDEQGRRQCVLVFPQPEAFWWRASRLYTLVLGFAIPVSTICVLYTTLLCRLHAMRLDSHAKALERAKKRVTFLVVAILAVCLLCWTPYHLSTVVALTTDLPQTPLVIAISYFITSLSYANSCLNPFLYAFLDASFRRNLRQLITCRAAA
# OX1R antag-1: human HCRTR1 antagonism | AID 434989 | inhibition, % at 5 µM | O43613 | CHO/OX1R cells, Fluo-8 calcium fluorescence, orexin A | actives 0.43% (n = 330,000);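 active means inhibition above its plate's threshold, mean inhibition of all tested compounds on the plate plus 3 SD, cut at about 37% in these data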;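 further: 0% = orexin A challenge wells and 100% = SB-334867-A antagonist wells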
# CHO parental Ca: signal in parental CHO cells, OX1R antagonist counter-screen; parental CHO-K1, ATP-induced calcium, Fluo-8 fluorescence; actives 0.63% (n = 330,000); inhibition, % at 5.6 µM; AID 463079;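 active means inhibition above that plate's mean sample inhibition plus 3 SD, cut at about 26% in these data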;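 further: 0% = ATP-challenged DMSO wells and 100% = DMSO wells without ATP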
#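 Assay system: untransfected parental CHO cell line. Also added: ATP agonist challenge. Dosing: one dose, 5.6 µM nominal. Measured by: Fluo-8 fluorescence. Read-out: % inhibition. Benchmarks: ATP wells versus no-ATP DMSO wells. Repeats: no replicates.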
# GalR3 antag: blocks the human galanin receptor 3; O60755; HEK293 GalR3-CNG cAMP membrane potential fluorescence; galR3 body fused to GalR1 C-terminus; inhibition, % at 3 µM; actives 0.44% (n = 360,000); AID 651719;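 active means inhibition above the screen-wide average plus 3 SD, cut at about 13% in these data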;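 further: forskolin and galanin both at EC90 stimulate the cells; cAMP rise reported by CNG channel membrane potential dye signal; 0% = forskolin plus galanin with DMSO and 100% = forskolin alone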
# Target sequence (O60755 1-299 limits assumed): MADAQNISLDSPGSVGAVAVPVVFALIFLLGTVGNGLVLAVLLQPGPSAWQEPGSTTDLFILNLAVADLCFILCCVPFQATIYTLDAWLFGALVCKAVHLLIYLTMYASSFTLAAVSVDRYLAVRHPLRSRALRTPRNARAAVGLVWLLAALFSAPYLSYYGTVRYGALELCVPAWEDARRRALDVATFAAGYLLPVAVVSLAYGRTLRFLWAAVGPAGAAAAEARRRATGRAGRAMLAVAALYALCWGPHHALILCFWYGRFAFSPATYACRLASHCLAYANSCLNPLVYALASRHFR
# OX1R antag-2: antagonists of human orexin 1 receptor (OX1R) | O43613 | OX1R-expressing cells, FRET antagonist read-out | inhibition, % at 6.6 µM | actives 1.8% (n = 330,000) | AID 485270; in the data active means inhibition mostly above about 38%, no sharp cut-off; inactive means mostly below about 40%;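 further: 0% = agonist challenge alone and 100% = reference antagonist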
# The depositor's hits bear a star; . = no result given. Only some compounds are listed: those with a hit (about 3.1% of all), similar ones and a draw of the others.
SMILES,GPR7 antagonist,OX1R antag-1,CHO parental Ca,GalR3 antag,OX1R antag-2
NS(=O)(=O)c1ccc(CNC(=O)Cc2ccccc2F)cc1,1,-8,-6,-5,4
Brc1ccc2c(c1)OCCOCCOc1cc(Br)ccc1OCCOCCOCCO2,24,72*,57*,.,5
O=C(NNC(=O)C1CC1)c1cc2cc3ccccc3nc2s1,-9,-17,5,-2,54*
Cc1ccc(NC(=O)CCC(=O)c2ccc(F)cc2)cc1Cl,-14,-3,17,-5,22
Cc1ccccc1C(=O)N=c1c(C#N)cc2c(=O)n3cccc(C)c3nc2n1Cc1ccco1,-4,-26,-6,.,33
O=C1C=C(NCCN2CCOCC2)C(=O)c2cnccc21,-10,1,-4,.,115*
COCCCn1c(=NC(=O)c2ccncc2)c(C#N)cc2c(=O)n3cccc(C)c3nc21,-8,-15,-7,-4,41*
N#Cc1c(-c2ccccc2)cc(-c2ccccc2)nc1SCCC(=O)O,-2,-16,8,-11,74*
COc1ccc(Cl)cc1NC(=O)C1CCN(C(=O)Nc2ccccc2)CC1,.,-18,-14,-4,13
CC(C(=O)N1CCc2ccccc21)N1CCN(Cc2ccccc2)CC1 (stereo not given),11,-18,-4,-10,0
CCOC(=O)c1ccc(N(C(=O)c2ccco2)C(C(=O)NC2CCCC2)c2ccncc2)cc1 (stereo not given),3,-28,-10,-9,18
COc1ccc(-c2n(CC(=O)OC3CC(C)CCC3C(C)C)c3ccccc3[n+]2C)cc1 (stereo not given),93*,.,.,-4,.
O=C(CCOc1ccccc1)Nc1cccc(S(=O)(=O)Nc2ccccc2Cl)c1,-8,57*,37*,6,55
CCOc1cc(CNCCc2ccc(S(N)(=O)=O)cc2)ccc1OCc1ccccc1,26,6,13,-8,4
O=C(Nc1ccccc1)Nc1ccc(F)c([N+](=O)[O-])c1,33*,-3,19,-1,42
O=[N+]([O-])c1cc(C(F)(F)F)ccc1N1CCN(S(=O)(=O)c2ccc3ccccc3c2)CC1,-11,-4,-5,16*,20
CC(=O)c1cc(F)c(N2CCN(C(=O)Cc3ccccc3)CC2)cc1C,12,59*,36,3,70
COc1ccc(-c2coc3c(C(=O)NCc4ccc(F)c(F)c4)cccc23)c(C)c1,.,.,.,-8,.
O=C(CSc1nc2ccccc2c(=O)n1NC(=O)Cc1ccccc1)NCc1ccccc1,-7,-11,-7,-4,46*
CC(C)CCN1C(=O)c2cccc3c(N)ccc(c23)C1=O,.,91*,85*,-5,35
CC(NC(=O)[C@H](NC(=O)[C@@H]1Cc2ccccc2CN1)c1ccccc1)c1ccccc1 (stereo not given in full),-7,-16,-16,-7,50*
COCCNC(=O)/C(C#N)=C1\N=C(NC(=O)c2cccs2)c2ccccc21,-5,-7,-7,-2,42*
COc1ccccc1C(=O)NC(=O)COC(=O)c1ccc([N+](=O)[O-])cc1,.,-16,-18,-3,50*
CN(C(=O)c1ccccc1OCc1ccc(F)cc1)c1c(N)n(Cc2ccccc2)c(=O)[nH]c1=O,.,.,.,-3,.
CCOC(=O)c1sc(NC(=O)c2ccc(C)o2)nc1C,-10,19,-20,0,54*
SMILES,GPR7 antagonist,OX1R antag-1,CHO parental Ca,GalR3 antag,OX1R antag-2
O=C(Nc1ccncc1)c1ccc2c(c1)S(=O)(=O)c1ccccc1C2=O,-10,-10,0,-4,75*
COc1ccc(NS(=O)(=O)c2cc(C(=O)N3CCCCCC3)ccc2C)cc1,.,-11,-17,-6,11
COc1ccccc1CN1CC(C(=O)NCc2cc(C(C)C)no2)CCC1=O (stereo not given),-7,-9,3,-4,8
COc1ccc(NC(=O)c2c(Nc3ccccc3)sc(C(=O)c3ccc(F)cc3)c2N)cc1,0,14,31*,-7,19
CC(=O)c1cccc(CN2CCN(CCc3ccccc3)C(CCO)C2)c1 (stereo not given),6,-28,-17,5,21
Cc1ccc(Sc2ccc(S(=O)(=O)Nc3ccc(C(=O)O)cc3)cc2)cc1C,.,42,48*,-4,6
C/C(=N\NC(=O)C1(C)CC1(Br)Br)c1cccc(NC(=O)c2ccc(C)o2)c1 (stereo not given),-3,-23,-26,-4,35
c1ccc(CNc2ccccn2)cc1,-17,8,-12,-8,5
CCn1nc([N+](=O)[O-])c(C(C#N)c2nc3cc(C(F)(F)F)ccc3s2)c(Cl)c1=O (stereo not given),-8,-2,-10,-8,62*
CCOC(=O)c1ccccc1NC(=O)Cn1c(-c2nonc2N)nc2ccccc21,21*,4,-6,0,13
COCCCNCCCCOc1ccc(Br)cc1Cl,1,-19,-5,-7,8
Cc1cccc(-c2cc3nc(C)cc(C)n3n2)c1,-7,21,-6,1,65*
CC(=O)c1c(COC(=O)c2ccco2)nc2ccccc2[n+]1[O-],.,-24,-17,-1,40
COc1ccc(S(=O)(=O)N2CCN(c3ccc(C)cc3C)CC2)cc1OC,-26,-25,36*,2,14
Cc1ccc(C)c(NC(=O)c2cc(-c3cc(C)ccc3O)n[nH]2)c1,-1,-20,32*,-8,26
CC(C)[C@H](NC(=O)c1ccccc1Cl)C(=O)Nc1nc(-c2ccccn2)cs1,-15,-25,-25,2,13
CCc1cccc(NS(=O)(=O)c2ccc3c(c2)NC(=O)C(C)S3)c1 (stereo not given),31,21,53*,-10,25
CCOC(=O)C(C(=O)Nc1ccccn1)C1CCCCC1 (stereo not given),-3,-13,-10,3,23
O=C(N[C@H](Cc1ccccc1)C(=O)NCCCc1ccccc1)[C@H]1O[C@@H](n2ccc(=O)[nH]c2=O)[C@H](O)[C@@H]1O,.,.,.,-4,.
Cc1cc(C(C)(C)C)oc1C(=O)N(CC(=O)NC1CCCC1)Cc1ccccc1Cl,7,105*,25,-7,89*
COc1ccc(-n2nc(C(N)=O)c(O)cc2=O)cc1,-1,-20,3,-3,10
CCOC(=O)Cn1c(S(=O)(=O)Cc2ccc(Cl)cc2)nc(-c2ccccc2)c1-c1ccccc1,-9,-45,-27,-6,8
CCCN1C(=O)C(=O)c2cc(Cl)ccc21,.,3,-11,-7,49*
Cc1nnc(SCC(=O)N2CCCC2)n(N)c1=O,-10,-4,-4,-1,4
CCCc1cc(C(=O)Nc2cccc(Cl)c2)no1,-4,-29,-7,.,11
COc1ccc(NC(=O)C(C)N2c3cccc4cccc(c34)S2(=O)=O)cc1OC (stereo not given),6,-1,41*,-11,26
CSc1ccc(CN(C)Cc2cc(=O)oc3c(C)c(C)ccc23)cc1,-7,-15,53*,-15,12

# Source: PubChem BioAssay
